The labels stand for the following.
B1: tRNA (parent)
chain: CUCUCGGUAGCCAAGUUGGUUUAAGGCGCAAGACUUUAAUUUAUCACUACGAAAUCUUGAGAUCGGGCGUUCGACUCGCCCCCGGGAGAUUUUUUCCUCGAGCAA

Variants at the floor of the assay were thinned out.

In the data set the parent is B1. As to the kind of experiment: nonsense suppression (GFP-seq) (ratio to wild type); higher = more function; SUP4oc tRNA, yeast GFP reporter sort-seq. The procedure, abridged:
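Nonsense suppression (GFPSEQ) is the median GFP/RFP ratio of each sorting bin, weighted by the variant's estimated share of cells in that bin and expressed relative to the unmutated parent tRNA. Yeast strains carried genome-integrated variants of an ochre-suppressor tRNA from a library with ~3% random mutations, plus a galactose-driven GFP ochre reporter and RFP, and were grown in raffinose/galactose medium containing 80 mg/L adenine. Cells were sorted into GFP/RFP bins, each bin was Illumina-sequenced (phred ≥30), and variants were kept only with ≥100 reads and ≥30 cells.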
For CUCUCGGUAGCCAAGUUGGUUUAAGGCGCAAGACUUUAAUUUAUCACUACGAAAUCUUGAGAUCGGGCGUUCGACUCGCCUCCGGGGGAUUUUUUCCUCGAGCAA [C81U A87G], the nonsense suppression stood at 0.239. As to CUCUCGGUAGCCAAGUUGGUUUAAGGCGCAAGACUUUAAUUUAUCACUACGAAAUCUUGAGAUCGGGCGUUCGACUCACCCCCGGGACAUUUUUUCCUCGAGCAA [G78A G88C], the nonsense suppression is 0.0845. Next, CUCUCGGUAGCCAAGUUGGUUUAAGGCGCAAGACUUUAAUUUAUCACUACGAAAUCUUGAGAUCGGGCGUUCGACUCGCUCCCGGGAGAUUUUUUCCUCGAGCAA [C80U]: 0.697. For CUCUCGGUAGCCAAGUUGGUUUAAGGCGCAAGACUUUAAUUUAUCACUACGAAAUCUUGAGAUCGGGCGUUCGACUCACCCCCGGGGGAUUUUUUCCUCGAGCAA [G78A A87G] the value was 0.294.

As to CUCUCGGUAGCCAAGUUGGUUUAAGGCGCAAGACUUUAAUUUAUCACUACGAAAUCUUGAGAUCGGGCGUUCGACUCACCCCCGGGUGAUUUUUUCCUCGAGCAA [G78A A87U], the nonsense suppression was found to be 0.032.

Take CUCUCGGUAGCCAAGUUGGUUUAAGGCGCAAGACUUUAAUUUAUCACUACGAAAUCUUGAGAUCGGGCGUUCGACUCACCCCCGGGCGAUUUUUUCCUCGAGCAA [G78A A87C]: the nonsense suppression was 0.032. Turning to CUCUCGGUAGCCAAGUUGGUUUAAGGCGCAAGACUUUAAUUUAUCACUACGAAAUCUUGAGAUCGGGCGUUCGACUCGCCACCGGGUGAUUUUUUCCUCGAGCAA [C81A A87U], the nonsense suppression was no more than 0.026. As to CUCUCGGUAGCCAAGUUGGUUUAAGGCGCAAGACUUUAAUUUAUCACUACGAAAUCUUGAGAUCGGGCGUUCGACUCGACCCAGGGAGAUUUUUUCCUCGAGCAA [C79A C83A], the nonsense suppression is no more than 0.026. For CUCUCGGUAGCCAAGUUGGUUUAAGGCGCAAGACUUUAAUUUAUCACUACGAAAUCUUGAGAUCGGGCGUUCGACUCACCCCCGGAACAUUUUUUCCUCGAGCAA [G78A G86A G88C] the value was no more than 0.026; for CUCUCGGUAGCCAAGUUGGUUUAAGGCGCAAGACUUUAAUUUAUCACUACGAAAUCUUGAGAUCGGGCGUUCGACUCGCCUCCGGGAUAUUUUUUCCUCGAGCAA [C81U G88U], 0.0501; for CUCUCGGUAGCCAAGUUGGUUUAAGGCGCAAGACUUUAAUUUAUCACUACGAAAUCUUGAGAUCGGGCGUUCGACUCUCCCUCGGGAGAUUUUUUCCUCGAGCAA [G78U C82U], 0.105.

Turning to CUCUCGGUAGCCAAGUUGGUUUAAGGCGCAAGACUUUAAUUUAUCACUACGAAAUCUUGAGAUCGGGCGUUCGACUCGCCUCCGGGAGAUUUUUUCCUCGAGCAA [C81U], the nonsense suppression was 1.16.

For CUCUCGGUAGCCAAGUUGGUUUAAGGCGCAAGACUUUAAUUUAUCACUACGAAAUCUUGAGAUCGGGCGUUCGACUCGCCGCCGGGGGAUUUUUUCCUCGAGCAA [C81G A87G], the nonsense suppression was 0.0415. Next, CUCUCGGUAGCCAAGUUGGUUUAAGGCGCAAGACUUUAAUUUAUCACUACGAAAUCUUGAGAUCGGGCGUUCGACUCGUCCCCGGCAGAUUUUUUCCUCGAGCAA [C79U G86C]: 0.0687; CUCUCGGUAGCCAAGUUGGUUUAAGGCGCAAGACUUUAAUUUAUCACUACGAAAUCUUGAGAUCGGGCGUUCGACUCACCCCUGGGAGAUUUUUUCCUCGAGCAA [G78A C83U]: 0.0266; CUCUCGGUAGCCAAGUUGGUUUAAGGCGCAAGACUUUAAUUUAUCACUACGAAAUCUUGAGAUCGGGCGUUCGACUCACCCCAGGGAGAUUUUUUCCUCGAGCAA [G78A C83A]: no more than 0.026. For CUCUCGGUAGCCAAGUUGGUUUAAGGCGCAAGACUUUAAUUUAUCACUACGAAAUCUUGAGAUCGGGCGUUCGACUCACCCCCGUGAGAUUUUUUCCUCGAGCAA [G78A G85U] the value was 0.0673; for CUCUCGGUAGCCAAGUUGGUUUAAGGCGCAAGACUUUAAUUUAUCACUACGAAAUCUUGAGAUCGGGCGUUCGACUCUCCCCAGGGAGAUUUUUUCCUCGAGCAA [G78U C83A], 0.0425; for CUCUCGGUAGCCAAGUUGGUUUAAGGCGCAAGACUUUAAUUUAUCACUACGAAAUCUUGAGAUCGGGCGUUCGACUCCCCCCCGGGAGAUUUUUUCCUCGAGCAA [G78C], 0.202. Turning to CUCUCGGUAGCCAAGUUGGUUUAAGGCGCAAGACUUUAAUUUAUCACUACGAAAUCUUGAGAUCGGGCGUUCGACUCACCCCCGGGAGAUUUUUUCCUCGAGCAA [G78A], the nonsense suppression worked out at 0.775.

As for CUCUCGGUAGCCAAGUUGGUUUAAGGCGCAAGACUUUAAUUUAUCACUACGAAAUCUUGAGAUCGGGCGUUCGACUCUCCCCCGGGAGAUUUUUUCCUCGAGCAA [G78U], the nonsense suppression came to 0.63.

Regarding CUCUCGGUAGCCAAGUUGGUUUAAGGCGCAAGACUUUAAUUUAUCACUACGAAAUCUUGAGAUCGGGCGUUCGACUCGCACUCGGGAGAUUUUUUCCUCGAGCAA [C80A C82U], the nonsense suppression is no more than 0.026. In the case of CUCUCGGUAGCCAAGUUGGUUUAAGGCGCAAGACUUUAAUUUAUCACUACGAAAUCUUGAGAUCGGGCGUUCGACUAGCCUCCGGGAGAUUUUUUCCUCGAGCAA [C77A C81U], the nonsense suppression was no more than 0.026. Next, CUCUCGGUAGCCAAGUUGGUUUAAGGCGCAAGACUUUAAUUUAUCACUACGAAAUCUUGAGAUCGGGCGUUCGACUCACCCCCUGGAGAUUUUUUCCUCGAGCAA [G78A G84U]: 0.0325; CUCUCGGUAGCCAAGUUGGUUUAAGGCGCAAGACUUUAAUUUAUCACUACGAAAUCUUGAGAUCGGGCGUUCGACUCACCCCCAGGAGAUUUUUUCCUCGAGCAA [G78A G84A]: 0.459. Next, CUCUCGGUAGCCAAGUUGGUUUAAGGCGCAAGACUUUAAUUUAUCACUACGAAAUCUUGAGAUCGGGCGUUCGACUCGGCCGCGGGAGAUUUUUUCCUCGAGCAA [C79G C82G]: no more than 0.026; CUCUCGGUAGCCAAGUUGGUUUAAGGCGCAAGACUUUAAUUUAUCACUACGAAAUCUUGAGAUCGGGCGUUCGACUCGCUCCCGAGAGAUUUUUUCCUCGAGCAA [C80U G85A]: 0.733.

Source of the values: the RNAGym collection of RNA variant scans (doi:10.1101/gad.245936.114).
